APP 5'UTR act = activates APP 5'UTR luciferase reporter. SH-SY5Y APP 5'UTR luciferase reporter, luminescence; zero percent = DMSO vehicle wells. activation, % at 2 µM. hit rate 1% among 190,000. AID 1276;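 active = activation above a set limit, based on mean plus 3 SD of controls, cut at about 140% in these data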
FLuc act counter = affects firefly luciferase, flagging false hits in luciferase stimulation screens | 200,000 tested, under 10 active | activation factor at 10 µM | ATPlite luciferase biochemical, luminescence, 10 min; 0 = ATP-free wells, 1 = DMSO control | AID 1027;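 active = luciferase activation factor, scaled between plate controls, of at least 2 with compound at 10 µM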
Target sequence (P08659 whole entry, looked up): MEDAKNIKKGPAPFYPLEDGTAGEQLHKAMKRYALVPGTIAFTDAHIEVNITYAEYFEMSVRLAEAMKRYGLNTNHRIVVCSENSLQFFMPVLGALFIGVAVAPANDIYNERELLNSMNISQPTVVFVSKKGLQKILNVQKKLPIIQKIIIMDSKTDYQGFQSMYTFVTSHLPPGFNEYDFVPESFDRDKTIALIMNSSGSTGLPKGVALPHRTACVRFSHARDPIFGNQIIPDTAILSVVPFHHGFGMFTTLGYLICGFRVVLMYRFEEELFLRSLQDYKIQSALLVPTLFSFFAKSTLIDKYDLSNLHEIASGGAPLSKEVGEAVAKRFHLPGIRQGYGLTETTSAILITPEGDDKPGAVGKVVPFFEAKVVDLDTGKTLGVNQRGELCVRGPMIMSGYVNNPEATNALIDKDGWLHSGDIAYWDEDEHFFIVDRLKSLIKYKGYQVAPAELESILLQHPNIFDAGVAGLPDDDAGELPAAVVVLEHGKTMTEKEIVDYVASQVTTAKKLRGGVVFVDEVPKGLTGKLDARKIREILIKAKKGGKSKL
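Assay system – cell-free luciferase reagent · Medium – PBS-based ATP solution · Dosing – test compounds dosed from 2 mM stocks in 100% DMSO · Timing – 10 min, room temperature · Technique – light output (luminescence) · Measure – luminescence gain marking luciferase activators · Controls – No-ATP low control, compound-free enzyme-plus-ATP high control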
STAT1 activator = STAT1 signaling activation; NIH 3T3 STAT1-luciferase reporter, IFN-gamma, luminescence; 100% = IFN-gamma alone, no compound; activation (% of control), % at 5.5 µM; hit rate 2.6% among 200,000;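 active = activation above the screen-wide mean activation plus 3 SD, cut at about 130% in these data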
FLuc inh counter = inhibits firefly luciferase, flagging false hits in luciferase inhibition screens; AID 1006; ATPLite firefly luciferase biochemical luminescence, 10 min; P08659; inhibition, % at 10 µM; hit rate 1.5% among 200,000;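 active = inhibition above about 50% when tested at 10 µM, limit read from the data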
NF-kB expr up = NF-kB expression increase, human neuronal cells; NF-kB reporter expression; hits give high values; fold change at 12.5 µM; hit rate 1.6% among 190,000; AID 1239; in the data active = fold change above about 3.3
Numbers stand for hits; - = inactive; . = not tested or not shown. Compounds with a hit are over-represented: about 4.3% of the library has one in this group of screens.

SMILES | APP 5'UTR act | FLuc act counter | STAT1 activator | FLuc inh counter | NF-kB expr up
CC(=O)c1cnc2cc(C)nn2c1C | - | - | - | - | -
COc1ccc(C)cc1NC(=O)CN1CCN(C/C=C/c2ccccc2)CC1 | - | - | - | - | -
Cc1cccc(-c2noc(-c3ccoc3C)n2)c1 | - | - | 150 | - | -
O=C1CC(c2ccc3c(c2)OCO3)Sc2nc3ccccc3n21 (stereo not drawn) | - | - | - | 69 | -
N=C1S/C(=C\c2cn[nH]c2-c2ccc(F)cc2)C(=O)N1c1ccccc1F | - | - | - | - | -
c1ccc(-c2n[nH]c(-c3ccccn3)n2)nc1 | - | - | 144 | - | -
O=S(=O)(NCC1CCCO1)c1ccc(S(=O)(=O)N(Cc2ccc(F)cc2)Cc2ccco2)cc1 (stereo not drawn) | - | - | - | - | -
COc1ccccc1-c1cc(-c2cc(Cl)ccc2O)n[nH]1 | - | - | - | - | -
CC(C)c1ccc(/C=C2\NC(=S)N(Cc3cccnc3)C2=O)cc1 | - | - | - | - | -
N/C(=N\OC(=O)c1ccc(Br)cc1)c1ccccc1 | - | - | 150 | 95 | 9.7
CC(C)CC(=O)Nc1ccc(-c2nnn(CC(=O)NCc3ccco3)n2)cc1 | - | - | 129 | - | -
Cc1csc(NC(=O)c2cc3c(s2)CCCCC3)n1 | - | - | - | 95 | -
COC(=O)c1ccc(-c2nc3ccc(C)cc3o2)cc1 | - | - | - | - | 7
COc1ccc(C(CCN)Cc2ccccc2)cc1 (stereo not drawn) | - | - | - | - | -
Cc1ccccc1-c1cnn(-c2cccc([N+](=O)[O-])c2)c1N | - | - | - | - | -
CC(/C=N/NC(=O)Cn1cnc2c1c(=O)n(C)c(=O)n2C)=C\c1ccccc1 | - | - | - | - | -
c1ccc(-c2n[nH]c(-c3ccccn3)n2)cc1 | - | - | - | - | -
C/C(=N\NC(=O)c1nc2ccccn2c1C)c1cc2ccccc2o1 | - | - | - | - | -
O=C(/C=C/Nc1ccccc1Br)c1ccccn1 | - | - | - | 97.4 | -
CCN(CC)S(=O)(=O)c1ccc(C)c(NC(=O)COC(=O)CNC(=O)c2ccc(C(C)(C)C)cc2)c1 | - | - | - | 81 | -
Cc1cc(C(=O)COC(=O)c2cc(O)c3ccccc3c2O)c(C)n1CC1CCCO1 (stereo not drawn) | - | - | - | - | -
CC(=O)Nc1ccc(-c2cn3ccsc3n2)cc1 | - | - | 136 | 67 | 3.4
COc1ccc(N/N=C(/N=Nc2nc(C)cc(=O)[nH]2)c2ccccc2)cc1 | - | - | - | 73.0 | -
COc1cccc(/C=N/N=C(\N)c2nonc2N)c1O | - | - | - | - | -
CC(C)NC(=O)C(OC(=O)c1ccccc1)C(OC(=O)c1ccccc1)C(=O)O (stereo not drawn) | - | - | - | - | -
SMILES | APP 5'UTR act | FLuc act counter | STAT1 activator | FLuc inh counter | NF-kB expr up
COc1cccc2c1C(=O)c1c(O)c3c(c(O)c1C2=O)C[C@@](O)(C(=O)CO)C[C@@H]3O[C@H]1C[C@H](N)[C@H](O)[C@H](C)O1 | - | - | 265 | - | 3.8
O=C(O)c1ccc(-c2nc(-c3ccccc3Cl)cs2)cc1 | - | - | 134 | - | -
Nc1nc(SCC(=O)Nc2ccc3c(c2)OCO3)n[nH]1 | - | - | - | - | -
CN(CC(=O)Nc1ccccc1Sc1ccccc1)C1CCCCC1 | - | - | - | - | -
NC(=O)c1cc2ccccc2o/c1=N/NC(=O)c1cccs1 | - | - | 134 | - | -
O=C(NCCc1ccc(F)cc1)Nc1ccc2c(c1)OCO2 | - | - | 134 | - | -
Cc1cc(C)c2c(N)c(C(=O)Nc3ncc(C)s3)sc2n1 | - | - | - | 98 | -
O=C(Cc1cccs1)N/N=C/C(Br)=C/c1ccccc1 | - | - | 148 | - | -
Cn1cnnc1SCC(=O)c1c(N)n(Cc2ccccc2)c(=O)n(C)c1=O | - | - | - | - | -
O=[N+]([O-])c1ccc(O)c(/C=N/NC2=NS(=O)(=O)c3ccccc32)c1 | - | - | - | 68.8 | -
Cc1ccnc(NS(=O)(=O)c2cnc(Cl)c(Br)c2)c1 | - | - | - | - | -
CN(C)/C=N/S(=O)(=O)c1cccn1-c1ncc(C(F)(F)F)cc1Cl | - | - | - | - | -
O=C(CCCSc1nc2ccccc2c(=O)[nH]1)c1ccc(F)cc1 | - | - | - | - | -
Cc1cc(C)cc(N(CC(=O)Nc2ccc(-c3nc4ccc(C)cc4s3)cc2)S(C)(=O)=O)c1 | - | - | 142 | - | -
Cc1cc(NC(=O)NC(=O)c2ccc(F)cc2F)n[nH]1 | - | - | 149 | 53 | -
O=C1/C(=C/N(C(=O)c2ccco2)c2ccc(Cl)cc2)Sc2ccccc21 | - | - | - | 86 | -
COc1ccc(CCC(=O)Nc2sccc2C#N)cc1 | - | - | 130 | - | -
C=CCOC(=O)C1=C(C)NC(=S)NC1c1cccs1 (stereo not drawn) | . | - | - | - | -
OCC1CCCN1C(=S)Nc1ccccc1 (stereo not drawn) | - | - | - | - | -
O=c1oc2ccccc2cc1-c1nc2ccccc2o1 | 152 | - | - | - | 4.4
Fc1cccc(F)c1CSc1nc2ccccc2[nH]1 | 156 | - | 145 | - | 7.2
Fc1ccc(N/N=C/c2ccncc2)c(F)c1 | - | - | 129 | - | -
CSc1nnc(-c2cc[n+](C)cc2)n1CCO | - | - | - | - | -
O=C(O)c1ccc(-c2nc(-c3ccc(Cl)c(Cl)c3)cs2)cc1 | - | - | - | - | -
Cc1ccc(-c2nc3cc(NS(=O)(=O)c4ccc(C)cc4)ccc3o2)cc1 | - | - | - | - | -
SMILES | APP 5'UTR act | FLuc act counter | STAT1 activator | FLuc inh counter | NF-kB expr up
CCN(CC)c1ccc(/C=N/N2CCOCC2)c(O)c1 | - | - | 142 | - | -
COc1ccc(/C=N/NC(=O)c2nonc2C)cc1 | - | - | 129 | - | -
Nc1ccccc1Nc1cccc(C(F)(F)F)c1 | - | - | 129.3 | - | -
Brc1ccc(OCc2cn3ccccc3n2)cc1 | 139.7 | - | 146.6 | 76.8 | 4.59
CCCCc1ccc(NC(=S)N2CCC(O)CC2)cc1 | - | - | - | - | -
N/C(=N\OC(=O)CC(c1ccccc1)c1ccccc1)c1cccnc1 | - | - | - | - | -
CN(C)/C=C/C(=O)c1ccc(Oc2ncccn2)cc1 | - | - | - | - | -
COc1ccc2c(c1)CCc1sc(NC(=O)c3ccco3)nc1-2 | - | - | - | - | -
Cc1ccc(-c2nc3cc(N)ccc3o2)cc1 | - | - | - | 89 | 5.4
C/C(CC(=O)NC1CCCCC1)=N\NC(=O)c1ccccn1 | 156 | - | 130 | - | -

Source: PubChem BioAssay
